Measurements from ChEMBL document CHEMBL4425087, “Antibacterial Azaphilones from an Endophytic Fungus, Colletotrichum sp. BS4” (2016).
≈ marks a conversion by molar mass, not a printed value. Calls of active or inactive are those of the source. No cut-off for these calls is given here.

Experiments:
[1] = system: Pseudomonas aeruginosa; test: Antibacterial activity against Pseudomonas aeruginosa DSM 22644 incubated for 24 hrs by disk diffusion method; type: functional
In short: (§1)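 Standard control strains from the DSMZ collection (Braunschweig): E. coli and B. subtilis as common environmental strains, and S. aureus and P. aeruginosa as human pathogenic clinical strains. Run by the authors' previously described procedure.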

[2] = system: Bacillus subtilis; test: Antibacterial activity against Bacillus subtilis DSM 1088 incubated for 24 hrs by disk diffusion method; type: functional; in short: as §1
[3] = system: Escherichia coli; test: Antibacterial activity against Escherichia coli DSM 1116 incubated for 24 hrs by disk diffusion method; type: functional; in short: as §1
[4] = system: Staphylococcus aureus; test: Antibacterial activity against Staphylococcus aureus DSM 799 incubated for 24 hrs by disk diffusion method; type: functional; in short: as §1
[5] = system: THP-1; test: Cytotoxicity against human THP1 cells assessed as reduction in cell survival by measuring inhibition of mitochondrial metabolic activity at 0.01 to 100 uM after 48 hrs by resazurin assay; type: functional, cell-based
In short: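 Human acute monocytic leukemia THP-1 cells, in vitro. Resazurin-based read-out measures inhibition of mitochondrial metabolic activity.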

[6] = system: THP-1; test: Cytotoxicity against human THP1 cells assessed as reduction in cell survival by measuring inhibition of intracellular ATP level at 0.01 to 100 uM after 48 hrs by ATPlite assay; type: functional, cell-based
In short: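 THP-1 human acute monocytic leukemia cells, in vitro. ATPlite luminescence measures depletion of cytoplasmic ATP.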

[7] = system: Brevibacillus brevis; test: Antibacterial activity against Bacillus brevis by disk diffusion method; type: functional
[8] = system: Bacillus spizizenii; test: Antibacterial activity against Bacillus subtilis ATCC 6633 by disk diffusion method; type: functional

Row | Molecule | MIC [1] | MIC [2] | MIC [3] | MIC [4] | MIC ([1]; DSM 22644, 24 h) | MIC ([2]; DSM 1088, 24 h) | MIC ([3]; DSM 1116, 24 h) | MIC ([4]; DSM 799, 24 h) | Activity [5] | Activity [6] | MIC [7] | MIC [8]
1 | GENTAMICIN | 1 µg/mL | 1 µg/mL | 1 µg/mL | 1 µg/mL | – | – | – | – | – | – | – | –
2 | CC[C@H](C)C(=O)[C@@H]1C(=O)O[C@@]2(C)C(=O)C=C3C=C(C)OC=C3[C@@H]12 | – | – | – | – | > 10 µg/mL | > 10 µg/mL | > 10 µg/mL | 5 µg/mL (≈ 15.8 µM) | inactive | inactive | – | –
3 | CCCCCCCCCCCCCCCCCC[C@H](C)C(=O)C1=C2C3=COC(C)=CC3=CC(=O)[C@]2(C)OC1=O | – | – | – | – | – | – | – | – | – | – | 5 µg/mL (≈ 9.28 µM) | 5 µg/mL (≈ 9.28 µM)
4 | CN[C@@H]1[C@H](O[C@H]2[C@H](O[C@H]3[C@H](O)[C@@H](O)[C@H](N=C(N)N)[C@@H](O)[C@@H]3N=C(N)N)O[C@@H](C)[C@]2(O)C=O)O[C@@H](CO)[C@H](O)[C@H]1O [STREPTOMYCIN] | – | – | – | – | 10 µg/mL (≈ 17.2 µM) | 5 µg/mL (≈ 8.6 µM) | 1 µg/mL (≈ 1.72 µM) | 5 µg/mL (≈ 8.6 µM) | – | – | – | –
5 | CC[C@H](C)C(=O)[C@H]1C(=O)O[C@@]2(C)C(=O)C=C3C=C(C)OC=C3[C@H]12 [CHERMESINONE B] | – | – | – | – | > 10 µg/mL | > 10 µg/mL | > 10 µg/mL | > 10 µg/mL | inactive | inactive | – | –
6 | CC[C@H](C)C1=C2C(=O)O[C@@]3(C)C(=O)C=C4C=C(C)O[C@@H](O1)[C@@]4(O)[C@@]23O | – | – | – | – | > 10 µg/mL | 0.1 µg/mL (≈ 0.287 µM) | 1 µg/mL (≈ 2.87 µM) | > 10 µg/mL | inactive | inactive | – | –
7 | CC[C@H](C)C(=O)[C@H]1C(=O)O[C@@]2(C)C(=O)C=C3C=C(C)OC[C@H]3[C@H]12 | – | – | – | – | > 10 µg/mL | > 10 µg/mL | 5 µg/mL (≈ 15.7 µM) | > 10 µg/mL | inactive | inactive | – | –
